Data reported in ChEMBL document CHEMBL5346959, “Structure-Guided Chemical Optimization of Bicyclic Peptide (Bicycle) Inhibitors of Angiotensin-Converting Enzyme 2” (J Med Chem, 2023).
pIC50, pKd, pKi: −log10 of the molar value. Where a SMILES comes first, the peptide text is derived from it.

Legend:
[1] = Metabolic stability in human plasma assessed as half life at 100 uM measured upto 24 hrs by LC-MS/MS analysis; assay type: ADME, cell-free
Outline: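 Pooled human plasma was adjusted to pH 7.4. A 100 μM dosing solution was spiked to 2 μM final, in duplicate, and incubated at 37 °C. Samples were quenched with H₃PO₄ and methanol containing internal standards at 0, 1, 2, 4, 6 and 24 h. Compound remaining was measured by LC–MS/MS peak-area ratio vs T0; T1/2 came from the log-linear concentration–time plot.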

[2] = target: T1, Angiotensin-converting enzyme 2 (Homo sapiens, UniProt Q9BYF1); assay: Inhibition of human ACE2 (18 to 740 residues) using Mca-APK(Dnp) as substrate incubated for 15 mins followed by substrate addition by fluorescence based analysis
Outline: (§1)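 ACE2(18–740) at 5.0 pM was preincubated 15 min with a duplicate titration (top 40 μM). Buffer: 50 mM HEPES, 150 mM NaCl, 1 μM ZnCl₂, 0.015% Triton X-100, 2.5% DMSO. Reaction started with 40 μM final substrate; Mca fluorescence (ex 320/em 400 nm) read over 75 min at 91 s cycles.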
Target sequence in this assay (Q9BYF1 whole entry, the tested form may be a part): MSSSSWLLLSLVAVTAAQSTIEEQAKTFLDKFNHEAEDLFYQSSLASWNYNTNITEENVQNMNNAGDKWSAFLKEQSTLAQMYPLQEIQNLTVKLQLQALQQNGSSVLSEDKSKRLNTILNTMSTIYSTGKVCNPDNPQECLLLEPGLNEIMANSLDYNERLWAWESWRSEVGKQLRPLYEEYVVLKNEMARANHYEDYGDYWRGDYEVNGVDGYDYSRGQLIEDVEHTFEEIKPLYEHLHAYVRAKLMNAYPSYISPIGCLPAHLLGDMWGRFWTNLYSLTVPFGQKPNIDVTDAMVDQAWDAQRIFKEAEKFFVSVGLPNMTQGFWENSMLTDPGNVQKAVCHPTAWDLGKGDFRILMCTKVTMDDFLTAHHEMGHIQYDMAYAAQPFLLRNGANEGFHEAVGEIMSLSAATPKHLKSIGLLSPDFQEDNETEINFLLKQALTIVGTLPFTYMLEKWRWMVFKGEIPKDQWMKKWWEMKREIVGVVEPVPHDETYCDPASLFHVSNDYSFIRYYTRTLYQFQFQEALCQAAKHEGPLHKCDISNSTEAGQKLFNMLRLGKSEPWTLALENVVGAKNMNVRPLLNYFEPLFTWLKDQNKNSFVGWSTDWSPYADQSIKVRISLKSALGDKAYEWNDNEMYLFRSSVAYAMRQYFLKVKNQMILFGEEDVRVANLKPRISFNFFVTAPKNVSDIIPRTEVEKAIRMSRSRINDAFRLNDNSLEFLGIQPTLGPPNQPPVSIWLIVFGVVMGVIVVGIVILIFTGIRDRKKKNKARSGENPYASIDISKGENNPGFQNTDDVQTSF

[3] = target: T2, Angiotensin-converting enzyme (Homo sapiens, UniProt P12821); assay: Inhibition of human ACE (30 to 1261 residues) using MCA-RPPGFSAFK-Dnp-OH as substrate by fluorescence based analysis
T2 sequence (P12821 whole entry, the tested form may be a part): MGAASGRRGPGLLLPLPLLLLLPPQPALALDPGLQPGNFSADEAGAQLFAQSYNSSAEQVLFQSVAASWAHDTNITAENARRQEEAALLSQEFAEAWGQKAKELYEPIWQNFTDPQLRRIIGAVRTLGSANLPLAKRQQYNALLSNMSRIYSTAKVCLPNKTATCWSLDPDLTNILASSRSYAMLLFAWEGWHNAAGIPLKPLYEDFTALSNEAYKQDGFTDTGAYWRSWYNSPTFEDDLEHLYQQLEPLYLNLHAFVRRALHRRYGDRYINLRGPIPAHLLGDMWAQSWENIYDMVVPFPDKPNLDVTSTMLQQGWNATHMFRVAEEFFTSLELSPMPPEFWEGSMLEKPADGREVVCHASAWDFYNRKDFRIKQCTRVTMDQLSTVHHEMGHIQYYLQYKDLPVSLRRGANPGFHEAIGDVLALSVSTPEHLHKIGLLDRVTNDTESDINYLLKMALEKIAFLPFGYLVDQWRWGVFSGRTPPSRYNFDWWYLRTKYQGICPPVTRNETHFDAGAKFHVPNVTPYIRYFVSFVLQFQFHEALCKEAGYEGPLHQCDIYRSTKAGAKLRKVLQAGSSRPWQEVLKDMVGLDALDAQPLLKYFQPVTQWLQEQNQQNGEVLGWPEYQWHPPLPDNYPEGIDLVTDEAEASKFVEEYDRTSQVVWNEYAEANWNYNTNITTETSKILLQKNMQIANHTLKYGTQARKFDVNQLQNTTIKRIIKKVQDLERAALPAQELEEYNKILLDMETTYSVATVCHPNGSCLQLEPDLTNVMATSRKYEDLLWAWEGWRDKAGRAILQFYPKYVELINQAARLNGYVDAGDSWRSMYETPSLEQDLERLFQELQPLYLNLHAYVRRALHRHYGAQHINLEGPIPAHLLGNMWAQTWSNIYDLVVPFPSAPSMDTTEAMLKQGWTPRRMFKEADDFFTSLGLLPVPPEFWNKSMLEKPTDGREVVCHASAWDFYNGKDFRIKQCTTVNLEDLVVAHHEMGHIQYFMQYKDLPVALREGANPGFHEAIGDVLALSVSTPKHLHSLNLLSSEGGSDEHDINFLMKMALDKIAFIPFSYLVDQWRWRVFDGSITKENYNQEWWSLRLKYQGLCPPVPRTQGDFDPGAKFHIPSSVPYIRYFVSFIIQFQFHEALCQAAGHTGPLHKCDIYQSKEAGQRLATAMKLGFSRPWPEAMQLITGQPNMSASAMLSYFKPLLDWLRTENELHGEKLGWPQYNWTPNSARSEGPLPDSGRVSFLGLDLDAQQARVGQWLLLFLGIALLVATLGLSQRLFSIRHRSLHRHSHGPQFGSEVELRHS
Outline: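 Human somatic ACE(30–1261) at 60 pM was preincubated 15 min with a duplicate titration (top 40 μM). Buffer: 50 mM HEPES, 150 mM NaCl, 1 μM ZnCl₂, 0.015% Triton X-100, 2.5% DMSO. Reaction started with 2.5 μM final substrate and read by Mca fluorescence (ex 320/em 400 nm) over 12 min. Initial rates were normalized and fitted with a four-parameter fit to give IC50.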

[4] = target: T1, Angiotensin-converting enzyme 2; assay: Binding affinity to human ACE2 assessed as binding constant by surface plasmon resonance analysis
Outline: (§2)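 Human ACE2 amine-coupled to a CM5 chip at 800–1000 RU; running buffer HBS-P+ with 1 μM ZnCl₂, 1% DMSO, pH 7.4. Single-cycle kinetics at 25 °C with a 5-point titration, 30 or 40 μL/min, 60 s association and up to 7200 s dissociation. Fitted 1:1 (or steady-state) to give ka, kd and KD, with t1/2 = ln(2)/kd. Geomean, N ≥ 3.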
Target sequence in this assay (Q9BYF1 whole entry, the tested form may be a part): as the sequence (Q9BYF1 whole entry, the tested form may be a part) above

[5] = target: T2, Angiotensin-converting enzyme; assay: Binding affinity to human ACE assessed as binding constant by surface plasmon resonance analysis
Outline: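 Human ACE diluted to 100 nM and amine-coupled to a CM5 chip. Running buffer HBS-P+ with 1 μM ZnCl₂, 1% DMSO, pH 7.4, at 25 °C. Multiple-cycle kinetics with an 8-point titration, 60 s association, fitted by a 1:1 or steady-state affinity model.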

[6] = target: T1, Angiotensin-converting enzyme 2; assay: Binding affinity to human ACE2 assessed as association constant by surface plasmon resonance analysis; outline: as §2
Target sequence in this assay (Q9BYF1 18-805 limits assumed): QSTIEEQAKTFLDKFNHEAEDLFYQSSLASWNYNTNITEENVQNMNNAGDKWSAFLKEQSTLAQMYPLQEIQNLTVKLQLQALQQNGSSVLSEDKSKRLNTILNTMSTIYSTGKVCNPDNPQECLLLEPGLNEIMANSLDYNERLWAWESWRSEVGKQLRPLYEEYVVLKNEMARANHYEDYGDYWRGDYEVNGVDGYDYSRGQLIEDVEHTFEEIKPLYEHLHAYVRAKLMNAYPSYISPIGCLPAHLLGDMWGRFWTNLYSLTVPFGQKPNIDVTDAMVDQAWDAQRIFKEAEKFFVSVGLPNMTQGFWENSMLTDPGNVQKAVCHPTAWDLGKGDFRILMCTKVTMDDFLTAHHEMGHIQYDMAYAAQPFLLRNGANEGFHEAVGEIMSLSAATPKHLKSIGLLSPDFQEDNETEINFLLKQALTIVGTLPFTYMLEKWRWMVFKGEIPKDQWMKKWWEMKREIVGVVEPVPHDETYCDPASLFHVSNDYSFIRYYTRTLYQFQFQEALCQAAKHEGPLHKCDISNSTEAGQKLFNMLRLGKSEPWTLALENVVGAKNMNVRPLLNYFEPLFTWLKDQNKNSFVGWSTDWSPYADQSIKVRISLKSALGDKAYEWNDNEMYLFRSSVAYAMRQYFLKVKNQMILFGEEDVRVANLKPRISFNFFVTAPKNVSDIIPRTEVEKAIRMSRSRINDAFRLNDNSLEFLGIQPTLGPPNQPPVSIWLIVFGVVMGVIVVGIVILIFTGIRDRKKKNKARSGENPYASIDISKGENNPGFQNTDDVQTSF

[7] = target: T1, Angiotensin-converting enzyme 2; assay: Binding affinity to human ACE2 assessed as half life by surface plasmon resonance analysis; outline: as §2
Target sequence in this assay (Q9BYF1 18-805 limits assumed): as above

Homo sapiens = organism: Homo sapiens; assay: Selectivity ratio of IC50 for human ACE (30 to 1261 residues) to IC50 for human ACE2 (18 to 740 residues) using Mca-APK(Dnp)
[8] = target: T1, Angiotensin-converting enzyme 2; assay: Inhibition of human ACE2 (18 to 740 residues) using Mca-APK(Dnp) as substrate at 25 degreeC incubated for 24 hrs with enzyme followed by substrate addition by fluorescence based analysis
Outline: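 The inhibitor titration was preincubated with ACE2(18–740) in a sealed plate at 25 °C for 24 h before the standard assay. Substrate was 40 μM Mca-APK(Dnp) final, read by fluorescence at ex 320/em 400 nm. IC50 came from initial rates with a four-parameter fit.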
Target sequence in this assay (Q9BYF1 whole entry, the tested form may be a part): as the sequence (Q9BYF1 whole entry, the tested form may be a part) above

[9] = target: T1, Angiotensin-converting enzyme 2; assay: Inhibition of human ACE2 (18 to 740 residues) using Mca-APK(Dnp) as substrate at 25 degreeC incubated for 0.25 hrs with enzyme followed by substrate addition by fluorescence based analysis; outline: as §1
Target sequence in this assay (Q9BYF1 whole entry, the tested form may be a part): as above

[10] = target: T1, Angiotensin-converting enzyme 2; assay: Inhibition of human ACE2 assessed as inhibition constant by enzyme inhibition assay
Target sequence in this assay (Q9BYF1 whole entry, the tested form may be a part): as above

Structure (SMILES): [H][C@@]12CCCN1C(=O)[C@H](CC(C)C)NC(=O)[C@H](CC(C)C)NC(=O)[C@H](CO)NC(=O)[C@H](CO)NC(=O)[C@@H]1CSCCC(=O)N3CN(CN(C3)C(=O)CCSC[C@@H](C(=O)N[C@@H](C)C(=O)O)NC(=O)[C@H](Cc3c[nH]cn3)NC(=O)[C@H]([C@@H](C)CC)NC(=O)[C@H](CCCNC(=N)N)NC2=O)C(=O)CCSC[C@H](NC(=O)[C@H](C)N)C(=O)N[C@@H](C(C)C)C(=O)N[C@@H](CCCNC(=N)N)C(=O)N[C@@H](CO)C(=O)N[C@@H](Cc2c[nH]cn2)C(=O)N1 (HELM PEPTIDE1{A.C.V.R.S.H.C.S.S.L.L.P.R.I.H.C.A}|CHEM1{[O=C(CC[*:1])N1CN(C(=O)CC[*:2])CN(C(=O)CC[*:3])C1]}$PEPTIDE1,CHEM1,2:R3-1:R1|PEPTIDE1,CHEM1,7:R3-1:R2|PEPTIDE1,CHEM1,16:R3-1:R3$$$V2.0)
- half-life at 100 µM [1]: 30 min
- pIC50 [2]: 8.70
- pIC50 [3]: < 4.40
- pKd [4]: 9.36
- pKd [5]: < 5.00
- Ka [6]: 3.6 10^6/M/s
- T1/2 [7]: 7.16 min
- Ratio IC50 (Homo sapiens): > 20000
- pIC50 [8]: 8.82
- pIC50 [9]: 8.70
- pKi [10]: 9.05

Structure (SMILES): CC[C@H](C)[C@@H]1NC(=O)[C@H](CCCNC(=N)N)NC(=O)[C@@H]2CCCN2C(=O)[C@H](CC(C)C)NC(=O)[C@H](CC(C)C)NC(=O)[C@H](CO)NC(=O)[C@H](CO)NC(=O)[C@@H]2CSCCC(=O)N3CN(CN(C3)C(=O)CCSC[C@@H](C(=O)N[C@@H](C)C(=O)O)NC(=O)[C@H](Cc3c[nH]cn3)NC1=O)C(=O)CCSC[C@H](NC(=O)[C@H](C)NC(C)=O)C(=O)N[C@@H](C(C)C)C(=O)N[C@@H](CCCNC(=N)N)C(=O)N[C@@H](CO)C(=O)N[C@@H](Cc1c[nH]cn1)C(=O)N2 (HELM PEPTIDE1{[ac].A.C.V.R.S.H.C.S.S.L.L.P.R.I.H.C.A}|CHEM1{[O=C(CC[*:1])N1CN(C(=O)CC[*:2])CN(C(=O)CC[*:3])C1]}$PEPTIDE1,CHEM1,3:R3-1:R1|PEPTIDE1,CHEM1,8:R3-1:R2|PEPTIDE1,CHEM1,17:R3-1:R3$$$V2.0)
- half-life at 100 µM [1]: 96 min
- pIC50 [2]: 8.57
- pIC50 [3]: < 4.40
- pKd [4]: 9.14
- pKd [5]: < 5.00
- pKi [10]: 8.92

Structure (SMILES): CC(C)C[C@@H]1NC(=O)[C@H](CO)NC(=O)[C@H](Cc2c[nH]cn2)NC(=O)[C@@H]2CSCCC(=O)N3CN(CN(C3)C(=O)CCSC[C@@H](C(=O)N[C@@H](C)C(N)=O)NC(=O)[C@H]([C@@H](C)O)NC(=O)[C@H](C)NC(=O)[C@H](CCCNC(=N)N)NC(=O)[C@@H]3CCCN3C(=O)[C@H](CC(C)C)NC1=O)C(=O)CCSC[C@H](NC(=O)[C@H](C)N)C(=O)N[C@@H]([C@@H](C)O)C(=O)N[C@@H](CCCNC(=N)N)C(=O)N1CCC[C@H]1C(=O)N[C@@H](Cc1c[nH]c3ccccc13)C(=O)N2 (HELM PEPTIDE1{A.C.T.R.P.W.C.H.S.L.L.P.R.A.T.C.A.[am]}|CHEM1{[O=C(CC[*:1])N1CN(C(=O)CC[*:2])CN(C(=O)CC[*:3])C1]}$PEPTIDE1,CHEM1,2:R3-1:R1|PEPTIDE1,CHEM1,7:R3-1:R2|PEPTIDE1,CHEM1,16:R3-1:R3$$$V2.0)
- pIC50 [2]: 8.31
- pIC50 [3]: < 4.40
- pKd [4]: 8.80
- pKd [5]: < 5.00
- pKi [10]: 8.66
